Experiment [1] can be described thus: inhibitors of TNFa-induced NFkB p65 translocation, primary screen, imaging, HUVEC, MLSMR starter and 10KST1 sets (AID 438;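 active means inhibition above 20% together with a positive visual image hit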;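 further: compound added about 3h40 before a 20 min TNFalpha stimulation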;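 on inhibition: signal is the nuclear over cytoplasmic p65 intensity ratio per well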). The note with it: HUVEC TNFa-induced p65 nuclear translocation; cell count: measured here: nuclei count (cytotoxicity indicator), at 2.08 µM; inhibition: at 2 µM, stronger effect = higher value, 0% TNFa-plus-vehicle, 100% no-TNFa wells.
Experiment [2] can be described thus: endothelial E-selectin expression blockers – imaging, HUVEC, immunofluorescence, MLSMR starter and 10KST1 sets, primary screen (AID 487;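 active means visually confirmed hit in the image check and inhibition above 20%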;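 on inhibition: signal is fraction of cell area covered by stained E-selectin grains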;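 on nuclei count: 100% = median nuclei count of all wells on the same plate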). The note with it: HUVEC TNFalpha-induced E-selectin immunofluorescence imaging, at 2 µM; inhibition: stronger effect = higher value; nuclei count: measured here: cell number, toxicity.
Experiment [3] can be described thus: Primary imaging screen for DUSP6 inhibitors that restore phospho-Erk in transfected HeLa cells, chemical complementation (AID 609;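 active means compounds giving at least 50% inhibition in the cell-based MKP-3 phosphatase rescue imaging test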;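 on inhibition: phospho-Erk level distribution per well compared with pooled transfected vehicle control wells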). The conditions noted are these: HeLa MKP-3 transfected, phospho-Erk imaging KS statistic, at 10 µM, cells stimulated with TPA for 15 min.
The target in experiment [4] is Dual specificity protein phosphatase 6 (Homo sapiens) (UniProt Q16828). Described as above. The conditions noted are these: HeLa MKP-3 transfected, phospho-Erk imaging KS statistic; at 10 µM; stronger effect = higher value; cells stimulated with TPA for 15 min.
For experiment [5], the target named is Voltage-gated potassium channel subunit beta-2 (Rattus norvegicus) (UniProt P62483). Description: inhibitors of rat Kvbeta2 reductase activity – biochemical, NADPH fluorescence, primary screen (AID 622;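 active means fluorescence slope higher than the sample average by over 3 SD, cut at about -0.22 in these data, passing the limit was not always enough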;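 further: slope of raw intensity against log time taken from 70 to 1610 s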). The note with it: recombinant KvBeta, 4-cyanobenzaldehyde reduction, at 10 µM, stronger effect = higher value.
Experiment [6] shares this target. The experiment in a line: enhancers of rat Kvbeta2 NADPH turnover – biochemical, NADPH fluorescence, primary screen (AID 623;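 active means NADPH fluorescence slope more negative than the mean of all samples by about 3 SD, 99.7% confidence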;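 further: fluorescence intensity change per second fitted from 20 to 320 s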). The note with it: Recombinant KvBeta, NADPH fluorescence decrease slope, 10 min; at 10 µM; stronger effect = lower value.
Experiment [7] deals with Alpha-2C adrenergic receptor (Homo sapiens) (UniProt P18825). The experiment in a line: compounds altering alpha2C-coupled GIRK flux – cell-based, HEK293 alpha2C/GIRK1/2, thallium flux, primary screen (AID 624;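 active means fluorescence slope after compound addition differing from the mean of all screened samples at 99.7% confidence, in either direction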;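 further: slope of fluorescence ratio to pre-addition baseline per second over 15 to 24 s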). The note with it: thallium flux BTC fluorescence, at 10 µM, actives lie on both sides.
Experiment [8] in a line: inhibitors of larval lipid processing in zebrafish, primary screen, whole organism, PED6 fluorescence, gall bladder and intestine (AID 686;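 active means a full or partial loss of lipid-probe fluorescence in the fish gall bladder, intestine or both, judged by eye; inactive means no fluorescence loss, or compound toxic to the fish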;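 further: signal comes from phospholipase A2 cleavage of quenched PED6 carried via bile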). The conditions noted are these: Zebrafish larvae PED6 lipid processing, fluorescence scoring; screened at 20 µM (by protocol). In outline: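 Doses: 20 µM single dose. Test system: live zebrafish larvae aged 5-7 days, whole organism. Quantity: five larvae per well. Measured by: By-eye fluorescence microscopy. Reagent: ingested quenched lipid PED6 at 100 nM. Read-out: visual per-well fluorescence inhibition score. Times: overnight exposure of larvae to compound plus PED6.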

Experiment [9] can be described thus: loss of swimming-algae plug formation – whole organism, Chlamydomonas reinhardtii, WT vs cilia-less mutant, absorbance, 96-well, primary screen (AID 463189).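 Further: 0% = wild type cc124 cells in DMSO and 100% = ciliumless bld1 mutant cells.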 The note with it: Chlamydomonas reinhardtii gravitaxis, OD600 absorbance, 2 days; at 10 µM; stronger effect = higher value.
The mark [10] stands for this setting: measured here: cell density z-score.
The mark [11] stands for this setting: measured here: nuclear c-Myc green intensity z-score.
The mark [12] stands for this setting: measured here: nuclear pErk red intensity z-score, stronger effect = higher value.

This is an account of results in PubChem BioAssay.

One may read the inhibition as the relative decrease from the control value, in per cent.

SMILES strings stand for the structures. Activity calls are given as the source filed them.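 How the source made its calls, unless noted: active means inhibition at or above 50% relative to wild type and mutant plate controls; inactive means inhibition below 50%.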

Sequence of Voltage-gated potassium channel subunit beta-2 (Rattus norvegicus) (P62483 whole entry, looked up): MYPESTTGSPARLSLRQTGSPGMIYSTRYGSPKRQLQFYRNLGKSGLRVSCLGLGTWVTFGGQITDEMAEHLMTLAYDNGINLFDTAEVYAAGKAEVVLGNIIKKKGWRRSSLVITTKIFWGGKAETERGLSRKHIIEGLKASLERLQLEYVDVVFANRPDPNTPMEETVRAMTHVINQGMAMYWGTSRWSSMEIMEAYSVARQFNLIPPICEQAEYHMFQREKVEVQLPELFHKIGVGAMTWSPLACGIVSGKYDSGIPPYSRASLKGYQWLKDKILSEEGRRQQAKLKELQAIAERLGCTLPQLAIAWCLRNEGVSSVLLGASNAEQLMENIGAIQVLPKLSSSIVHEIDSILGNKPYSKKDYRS
Sequence of Alpha-2C adrenergic receptor (Homo sapiens) (P18825 whole entry, looked up): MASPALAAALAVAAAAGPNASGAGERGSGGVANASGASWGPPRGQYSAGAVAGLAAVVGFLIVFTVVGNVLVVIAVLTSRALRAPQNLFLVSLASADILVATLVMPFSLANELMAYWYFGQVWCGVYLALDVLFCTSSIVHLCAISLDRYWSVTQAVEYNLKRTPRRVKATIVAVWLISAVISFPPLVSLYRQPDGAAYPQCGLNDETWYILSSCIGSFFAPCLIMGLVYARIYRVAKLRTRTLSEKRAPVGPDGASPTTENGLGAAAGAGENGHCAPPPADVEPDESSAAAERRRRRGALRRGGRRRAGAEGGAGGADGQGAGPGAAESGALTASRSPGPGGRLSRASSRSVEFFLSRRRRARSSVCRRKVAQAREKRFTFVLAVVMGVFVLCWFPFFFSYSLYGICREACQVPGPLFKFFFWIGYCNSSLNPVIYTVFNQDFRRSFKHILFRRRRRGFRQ
Sequence of Dual specificity protein phosphatase 6 (Homo sapiens) (Q16828 whole entry, looked up): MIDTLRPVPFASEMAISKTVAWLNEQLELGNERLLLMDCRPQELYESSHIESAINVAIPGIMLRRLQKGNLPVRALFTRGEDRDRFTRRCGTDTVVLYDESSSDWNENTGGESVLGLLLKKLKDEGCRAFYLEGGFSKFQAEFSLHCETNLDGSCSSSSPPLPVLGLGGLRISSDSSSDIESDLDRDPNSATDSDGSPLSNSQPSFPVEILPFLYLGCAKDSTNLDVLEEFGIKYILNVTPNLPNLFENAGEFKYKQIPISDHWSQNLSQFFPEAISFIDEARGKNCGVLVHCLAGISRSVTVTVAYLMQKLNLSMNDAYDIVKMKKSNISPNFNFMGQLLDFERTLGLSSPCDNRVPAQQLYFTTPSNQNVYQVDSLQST

In the case of `CCCCCSc1nc(O)cc(=O)[nH]1`, in experiment [1], the cell count was determined as 366. Further, the inhibition in experiment [1] is -1.9% (inactive); in [2] it was -61.7% (inactive); in experiment [4] it was -0.624% (inactive); in experiment [9], -10.7% (inactive). In addition, in experiment [2], the nuclei count stood at 116%. The z-score in experiment [3] (setting [10]) is -1.75; in experiment [3] (setting [11]), 1.21; in [3] (setting [12]), 0.475. Besides, in experiment [5], the fluorescence slope was -0.395 (inactive). For the same compound, the NADPH fluorescence slope in experiment [6] was 1.3e-05 (inactive). The slope in experiment [7] is 0.00579 (inactive). Moreover, the outcome in experiment [8] was inactive.
For the compound `Cc1cc(Cl)ccc1OCC(=O)OC(C)C(=O)N(C)C` (stereo unspecified), the cell count in experiment [1] turned out to be 356. The inhibition in experiment [1] is -24% (inactive); in [2] it was -194% (inactive); in experiment [4] it was 5.26% (inactive); in experiment [9], 7.97% (inactive). The compound further gave a nuclei count in [2] of 168%. For the same compound, the z-score in experiment [3] (setting [10]) was 1.09; in experiment [3] (setting [11]), 0.169; in experiment [3] (setting [12]), -0.845. Moreover, the fluorescence slope in experiment [5] was -0.439 (inactive). Also, the NADPH fluorescence slope in experiment [6] was -0.000171 (inactive). The slope in [7] is 0.00631 (inactive). The compound was classed as inactive in experiment [8].
Take `N#CC1=C(N)NC(SCc2ccc(Cl)cc2)=C(C#N)C12CCCCC2`: the cell count in experiment [1] was 630. In addition, the inhibition in [1] is -23% (inactive); in experiment [2], 44.1% (inactive); in [4], 1.04% (inactive); in experiment [9] it was 18.9% (inactive). In experiment [2], this compound came in with a nuclei count of 180%. Further, the z-score in experiment [3] (setting [10]) is 0.0253; in experiment [3] (setting [11]), -0.669; in experiment [3] (setting [12]), 0.519. In experiment [5], the fluorescence slope was -0.409 (inactive). Further, the NADPH fluorescence slope in experiment [6] was -5.9e-05 (inactive). In addition, in experiment [7], the slope is 0.00372 (inactive). In addition, the compound was called inactive in experiment [8].
Consider `CC(=O)N=C(N)Sc1nc2ccccc2[nH]1`, for which, in experiment [1], the cell count worked out at 570. Further, the inhibition in [1] was -2.8% (inactive); in [2] it was -55% (inactive); in [4] it was 22.1% (inactive); in [9] it was 4.16% (inactive). In [2], the nuclei count was determined as 161%. In addition, the z-score in experiment [3] (setting [10]) was -0.578; in [3] (setting [11]) it was 0.85; in experiment [3] (setting [12]), 0.434. Further, the fluorescence slope in experiment [5] was -0.462 (inactive). In experiment [6], the NADPH fluorescence slope was -0.000171 (inactive). For the same compound, in [7], the slope is 0.00501 (inactive). The outcome in [8] was inactive.
As to `CCOc1cccc(-c2nn3c(-c4ccco4)nnc3s2)c1`, the cell count in [1] was 591. Besides, the inhibition is -18.9% (inactive) in experiment [1], -310% (inactive) in [2], -4.27% (inactive) in experiment [4] and 17.2% (inactive) in [9]. The same compound registered a nuclei count in experiment [2] of 153%. For the same compound, the values for the z-score in experiment [3] (setting [10]), in experiment [3] (setting [11]) and in experiment [3] (setting [12]) were -0.574, -0.476 and -0.496, respectively. Also, in experiment [5], the fluorescence slope is -0.409 (inactive). The NADPH fluorescence slope in experiment [6] was -0.00014 (inactive). Also, in [7], the slope was 0.00461 (inactive). Besides, the compound was called inactive in [8].
With `CCOc1ccc(C2C(C(=O)c3ccc(C)o3)=C(O)C(=O)N2CCCN(CC)CC)cc1` (stereo unspecified), in experiment [1], the cell count amounted to 518. The inhibition in experiment [1] is -20.5% (inactive); in experiment [2], -72.6% (inactive); in experiment [4] it was -2.47% (inactive); in experiment [9], 0.749% (inactive). For the same compound, the nuclei count in experiment [2] amounted to 151%. In addition, the z-score in [3] (setting [10]) is 1.15; in experiment [3] (setting [11]), -0.0565; in experiment [3] (setting [12]) it was 0.452. For the same compound, in experiment [5], the fluorescence slope is -0.509 (inactive). For the same compound, the NADPH fluorescence slope in [6] is -3.9e-05 (inactive). The slope in [7] was 0.00538 (inactive). For the same compound, the compound was called inactive in [8].
Regarding `Oc1ccc2c(c1)C1CCCC1(N1CCOCC1)O2` (stereo unspecified), the cell count in [1] amounted to 414. Further, the inhibition in [1] is 0.7% (inactive); in experiment [2], -83.5% (inactive); in [4], 3.42% (inactive); in experiment [9], -3.55% (inactive). For the same compound, the nuclei count in experiment [2] was 128%. The z-score in [3] (setting [10]) is 0.996; in [3] (setting [11]), -0.205; in experiment [3] (setting [12]) it was -1.79. Further, the fluorescence slope in experiment [5] was -0.458 (inactive). For the same compound, the NADPH fluorescence slope in [6] is -0.000124 (inactive). In addition, the slope in [7] was 0.005 (inactive). Moreover, the compound was called inactive in [8].
